The EternaBench riboswitch data

Test system: MS2 coat protein
Experiment: apparent Kd, MS2 coat protein; higher = weaker binding; RNA-MaP array; FMN 200 µM where present
Procedure, shortened: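 Stalled E. coli RNA polymerase produced the designs on Illumina sequencing-chip clusters. SNAP-549-labelled MS2 coat protein was added from 0.7 or 1.5 nM, doubling to 3 µM, without and then with constant ligand, in 100 mM Tris-HCl pH 7.5, 80 mM KCl, 4 mM MgCl2, BSA, DTT, yeast tRNA and Tween-20. The apparent Kd is the median of filtered per-cluster fits of green signal normalised to red-channel RNA signal and control-cluster median Fmax.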

[1] = designed as: OFF switch for flavin mononucleotide, no ligand
[2] = ligand present: flavin mononucleotide, designed as: OFF switch for flavin mononucleotide
[3] = designed as: ON switch for flavin mononucleotide, no ligand
[4] = ligand present: flavin mononucleotide, designed as: ON switch for flavin mononucleotide

Sequence	apparent Kd [1] [nM]	apparent Kd [2] [nM]	apparent Kd [3] [nM]	apparent Kd [4] [nM]
AACUCACAUGAGGAUCACCCAUGUGAGGAUAUAUUAAUAUGUAUGUUAUUAUGUAUUGAUAGAAGGCGCGUGAU	46.3	49.1		
GCUGCUAUCACAGGAUAUUACAUGGGAAAGAGUACAUGAGGAUCACCCAUGUAAAAGAUCAUAAAUAAGAAGGGUGAUAGCAGC			150	256
UACAUUACUGAGAAGGGAUAUAUAUAAUUUUAGUCAGGAUAUCGAUACAGUGCAGCAUGAGGACAUGAGGAUCACCCAUGUAUU			20.5	17
ACUAUACGAGGAUAUACUGUCAGUACUCAGACAUAAAUAUGACAUGAGGAUCACCCAUGUAGAAGGCGUUUACU	29	39		
UUUUUGUCAGGAUAUGCGUAGUAGAACAAUAGUACUACUACGUAGAAGGGACAUGAGGAUCACCCAUGUUCCUC	14.4	20.5		
GAUCCUCGGUCAGGAUAUCCCGGCCGGCGGCCGGGAGAAGGGACAUGAGGAUCACCCAUGUUUCGGUCCUUACCCGCUUGGGUC	34	37.1		
AUCCUGCGAGGAUAUACAUAGUUUUGUUUGUUUUGUCUCAAACAUGAGGAUCACCCAUGUAGAAGGUGCGUCAC	155	130		
UUAAUUAUACAAGGAUAUCUAUCCUUAUCAAGACUUACAUGAGGAUCACCCAUGUUAAUAUAAUUAGAGAAGGUGUAAAUACAG			17.4	24.1
CGUUUAUUUAUGGGAUUAUAUUAUGAGGAUAUCAAUAUUUAUUACAUGAGGAUCACCCAUGUUAAUGAGAAGGCAUAAUUAACG			9.53	6.3
GCAGGACAUGAGGAUCACCCAUGUUCAAAAUAUAGAGGAUAUGGAUACGGUAUAUCCGAACCAGAAGGCUACCUGC			14.6	14
CAGACCUACGCAGGAUAUCUUGGGUGUUUCAUGGCAAGAGUCGGUACAUGAGGAUCACCCAUGUAAGAGAAGGGCGUUGCUAAA	404	83		
GUAAACCGGUGAGGAUAUUUAUAAUAGAGCUUUAUGAUAUACAUGAGGAUCACCCAUGUUACUUUAAAGAAGGCAUCGGAAAUG	21.4	17.2		
GGGUGACAUGAGGAUCACCCAUGUCAGGAUAUGAUACUAUGUACUUCGGUACAUAGUAUCAGAAGGGACAUCAU	284	29.9		
AUUUAUGGCCAGAAGGACAUGAGGAUCACCCAUGUAGGAUAUGGACGAUUUUGCUCGGCGGUUUGUUUACGAAGCACCGGUGGU			12.8	6.91
GGGAAGGUUAGAGGAUAUAUUGUGUGUGAGAGAAUAGAAGGCUAAACAUGAGACACACACAUGAGGAUCACCCAUGUUAUGUUU			147	91
GGAUGAGAAACUCAUCCAUAACGAACAUGAGGAUCACCCAUGUAGGAUAUGCUACUCAAAGAGUAGCAGAAGGACAUGUGUCUU	29.6	144		
CAGGUAGACUGAGGAUAUACAAUAAACAGCUAGUCUAUCUAGCUGUCCACAUGAGGAUCACCCAUGUAGAAGGCAGUCUGCCUG	18.9	42		
GCUGUGGCAUGAGGAUAUGGUCAGCUUUGCUGACCAGAAGGCAUGUCAAUAGACAUGAGGAUCACCCAUGUAGUUAACACAGCA			572	40.7
GGACAUAAAGUCAGGAUAUUAAGGCGACCACGCGAUGAGAAGGGACAUGAGGAUCACCCAUGUGAUUCGCAUCA	115	101		
CCCUCGGGAGGAUAUGGGUGUUUUUACAUGAGGAUCACCCAUGUGGAGUAACAUGUGGGUCCAGAAGGCCCAAGGG	1400	663		
GGGCCCGGAGGAUAUACAUGAGGAUCACCCAUGUAUCUGGGUCUUAUUGGGCUCGGGUGUAGAAGGCCGGGCCC	11.8	13.8		
AUAAUAAAGGAGGAUAUCGUAUCGGAAACGAUACGAGAAGGUCUAACAUGAGGAUCACCCAUGUUCCUCAAAUA	43.6	68		
UGUUGUUCAGGAUAUGAUGUCUUAUACAUGAGGAUCACCCAUGUGGGUCCUGAUUUGGCGUCAGAAGGGAAUGUUG	551	569		
AAGAAGAUAGGAUAUACGAGGAGAGGAGAGAAGAGGUGAGGACAUGAGGAUCACCCAUGUAGAAGGAUCAGGAA	46.6	35.6		
UUGGACGUCGUAGGAUAUGUAGGAUAUUCCUACAUGAGGAUCACCCAUGUUGACAUGGACGAAGGACAGAAGGACGAUGUCCAU			479	134
UCGAAACAUGAGGAUCACCCAUGUGCUCACGACAUAGGAUAUACUAGCUCGAAGAGCUGCGUAGAAGGGUGAAGUG			45.9	26.8
UGCUACGUUUCGUAGCAGCUAGGUGAGGAUAUUCAAUUUUUCACAUGAGGAUCACCCAUGUAUGUGAAGAAGGCGCCUAGAAAA			10.2	4.56
ACCAAUGGAGGAUAUACAUGAGGAUCACCCAUGUUUAUCCUACAUAGGUGAAAAACAUGUAGAAGGCCAUUGGA	14.8	13.2		

Sequence	apparent Kd [1] [nM]	apparent Kd [2] [nM]	apparent Kd [3] [nM]	apparent Kd [4] [nM]
UGGUCAUGAUCAGGAUAUUAACAUGGGCUACAUUAAGAAGGGAUAGUGAGAUACGAACUGAACGACAUGAGGAUCACCCAUGUA			44.8	34.3
CUUCGUGAUGCAGGAUAUGUUUGCUUUUUGCGCACAGAAGGGCAUCACAUGAGGAUCACCCAUGUGAGUAGAAAACCGUGGAAA	14.1	79.3		
AGAUAACACCAGAAGGACAUGAGGAUCACCCAUGUAGGAUAUGGGCAUCACUCGAGAAAGAAAAGACCAAAUGGACACAUGGUC			162	12.8
UUGUUGUAUGUAGGAUAUGCAUAUUGUUAUUAUGCAGAAGGACAUGAGGAUCACCCAUGUAUGUUAUUAUUAUGUGUUAUGUGU	39.3	63.9		
CGAAGUCCGUAGAAGGGUGACAUGAGGAUCACCCAUGUGCGAGCGGAGAGAGUCAGCGGCUCGCCACAGGAUAUACGGAGCACG			103	29.1
GGCGGGAAUGAGAAGGGUCACAUGAGGAUCACCCAUGUGCUCUUCGCCGUGACAGGAUAUCAUUGCCGUCAGGUUAGAUUUUUG	8.42	24.7		
CCAUGGCAUGUAGGAUAUGUCUGACAAAGUCAGACAGAAGGACAUGAGGAUCACCCAUGUAGGAAAUAACCACAUAAGCCAUGG	6.32	5.86		
CUUCUGUAAGGAUAUGUAUGCUCCUGGUAUGUCGCGAGGAGACAGAAGGUACAUGAGGAUCACCCAUGUGGGCG	168	304		
GAGCUAUGAGGAUAUGCAUAUAUACGGAUUCGUGUAGUACUACAUGAGGAUCACCCAUGUAGAAGGCGUGGCAG	13.1	15.1		
GAAUAAUUGAUCCUUUUUUAUUACAUGAGGAUCACCCAUGUGCAGGAUAUCGAUUAUUAUAGUUUCGAGAAGGGCAAGAACUAU	27.5	128		
GGAAAGAAAAGCGAGGAUAUGCUAGGUAAUACAUGAGGAUCACCCAUGUUUUUUUUUAACAAAUUGCAGAAGGCGCAAGAAAGAAA			24.5	17.4
AAAGCGUGAGGAUAUGAGGCGCCGGGCCGGUUGGUGCGGAUUCAGAAGGCACAUGAGGAUCACCCAUGUAGGAA	23.4	36.2		
GGUUGUCAUAGUCAUCCUUAACGAACAUGAGGAUCACCCAUGUAGGAUAUGCUACUCAAAGAGUAGCAGAAGGGCGUGUGUCUU	56.6	62.9		
GGUCGUCACAUGAACAUGAGGAUCACCCAUGUAAAUUCUCAUGAGGAUAUGGAUCCUAAUUGGAUCCAGAAGGCAUGGACGACC			1090	333
AUUAUGACCGAGUUAUAGUUCCAAACAUGAGGAUCACCCAUGUAGGAUAUCAGCACGAUAAGUGCUGAGAAGGACAUCUCGGUC	14.9	16.1		
AGUGAGCAGACAGGAUAUCCACUCAGGUCUGAGUCAACGACAUGAGGAUCACCCAUGUCCUAAAAGGAGAAGGGUCAUGGUCGU			198	107
AUUAUGUUAGGAUAUGCUUAUGGUGGAUAGUCCAAUAUGGUGCAGAAGGGACAUGAGGAUCACCCAUGUACUGA	83.2	90.3		
CGCCAUCCCGGUGGCGUGAGGAUACCAGAAGGGACGAUCUCACAUGAGGAUCACCCAUGUUAUAGUCAGGAUAUGGGUUCAUCA			88.5	12.3
UCUAGACAUGAGGAUCACCCAUGUCGAUAUGGCGCAGGAUAUCGGUACUCAUAGAGUACGCGAGAAGGGUGACUUC			343	48.4
AUAAUUUUAUAUAUCAUAUAAAUCAGAAGGCAUAACAUGAGGAUCACCCAUGUAUAUUAUUGUUAUGAGGAUAUGAUUUAGUUA	15.8	65.5		
AGGAAACAUGAGGAUCACCCAUGUAAAUAUGGGCGAGGAUAUCGAAAGAAAAGAAAGAAACGAGAAGGCGCAAAAG			324	77.7
CUCCUCCCGAAGGAUAUCCACGCCAACUUCGUAGGAGAAGGUCGGACAUGAGGAUCACCCAUGUGGCCAUGGUU	18.5	40.3		
UUGAUAAAUUAGAAGGCGUGAUAAAAUACAAUAAACAUGAGGAUCACCCAUGUGUACCCAUGUUAUGAGGAUAUAGACAUUUAU			365	245
UCGCGGGUGCAGAAGGGAUAGGCCUAUUGUCGUGGUGUCUAAACUUAACAUGAGGAUCACCCAUGUCAGGAUAUGCCCACGCGA	11.6	13.5		
GCCUCAUAGUAGAAGGGACUUAGACAGUUAAGCAUCUUGUACAAUUAACAUGAGGAUCACCCAUGUCAGGAUAUACUAAGAGGC	8.02	9.49		
CACACAUGAGGAUCACCCAUGUCGUGGGCGGAAAACUGUGCACAGGAUAUGGUGAGUGCAACUCACCAGAAGGGUGGUCAGGAA			122	63
UUUACGUGAGGAUAUGCGAAUAGUACGUAAGUCAUACAGACGCAGAAGGCACAUGAGGAUCACCCAUGUGAACC	22.7	80.4		
